Here are results for 9 compounds from ChEMBL document CHEMBL3813688, “Synthesis, antitumor activity and mechanism of action of novel 1,3-thiazole derivatives containing hydrazide-hydrazone and carboxamide moiety” (Bioorg Med Chem Lett, 2016).

Structures are written as SMILES. Values after ≈ are worked out from the molar mass of the structure shown.

Data set [1] relates to MCF7. Description: Cytotoxicity against human MCF7 cells assessed as cell growth inhibition after 72 hrs by MTT assay. In kind it is functional, cell-based. Particulars: MCF7, 72 h. In outline:
(§1)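 MTT growth assay in human cancer lines (MCF-7, HepG2, BGC-823, HeLa, A549), 72 h after treatment; 5-fluorouracil as reference. IC50 (μg/mL) taken as concentration giving 50% growth inhibition versus untreated control.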
In general terms: Formazan colour is commonly taken as a measure of viable cells.

The subject of data set [2] is HeLa. Description: Cytotoxicity against human HeLa cells assessed as cell growth inhibition after 72 hrs by MTT assay. The class given is functional, cell-based. In outline:
as §1

Data set [3] deals with HepG2. Description: Cytotoxicity against human HepG2 cells assessed as cell growth inhibition after 72 hrs by MTT assay. The class given is functional, cell-based. Particulars: HepG2, 72 h. The gist of the method: as §1
Data set [4] can be described thus: Cytotoxicity against human BCG823 cells assessed as cell growth inhibition after 72 hrs by MTT assay. In kind it is functional, cell-based. Particulars: BCG823, 72 h. The gist of the method:
as §1

For data set [5], the system named is A549. Description: Cytotoxicity against human A549 cells assessed as cell growth inhibition after 72 hrs by MTT assay. The class given is functional, cell-based. The conditions noted are these: A549, 72 h. In outline:
as §1

A short description of data set [6]: Cytotoxicity against human HL7702 cells assessed as cell growth inhibition after 72 hrs by MTT assay. In kind it is cell-based. Particulars: L02, 72 h.
Data set [7] relates to MCF7. The data set is described as follows: Cytotoxicity against human MCF7 cells assessed as cell growth inhibition at 20 ug/ml after 72 hrs by MTT assay. The conditions noted are these: MCF7, 72 h, read-out: GI. In kind it is functional.
The subject of data set [8] is HeLa. The data set is described as follows: Cytotoxicity against human HeLa cells assessed as cell growth inhibition at 20 ug/ml after 72 hrs by MTT assay. In kind it is functional. The conditions noted are these: read-out: GI.
For data set [9], the system named is HepG2. Description: Cytotoxicity against human HepG2 cells assessed as cell growth inhibition at 20 ug/ml after 72 hrs by MTT assay. In kind it is functional. The conditions noted are these: HepG2, 72 h, read-out: GI.
Data set [10] can be described thus: Cytotoxicity against human BCG823 cells assessed as cell growth inhibition at 20 ug/ml after 72 hrs by MTT assay. In kind it is functional. The conditions noted are these: BCG823, 72 h, read-out: GI.
Data set [11] concerns A549. Description: Cytotoxicity against human A549 cells assessed as cell growth inhibition at 20 ug/ml after 72 hrs by MTT assay. The class given is functional. Particulars: A549, 72 h, read-out: GI.
Data set [12] has as its system MCF-7, HepG2, BGC-823, HeLa, A549 cancer cell lines (Homo sapiens). The data set is described as follows: Cytotoxicity against human MCF-7, HepG2, BGC-823, HeLa and A549 cells assessed as cell growth inhibition at 20 ug/ml after 72 hrs by MTT assay. The conditions noted are these: read-out: GI.

Usually IC50 stands for the concentration that gives 50% inhibition. Take `CN(C(=O)NC(=O)c1ccc(F)c(F)c1)c1nc(C(F)(F)F)c(C(=O)N/N=C/c2cccc(C(F)(F)F)c2)s1`: the IC50 in data set [1] worked out at 4.15 µg/mL (≈ 7.16 µM); in [2], 4.21 µg/mL (≈ 7.27 µM); in [3] it was 5.6 µg/mL (≈ 9.66 µM); in data set [4] it was 4.46 µg/mL (≈ 7.7 µM); in [5] it was 6.52 µg/mL (≈ 11.3 µM); in data set [6], 23.5 µg/mL (≈ 40.5 µM).

As to `CNc1nc(C)c(C(=O)N/N=C/c2ccc(C(F)(F)F)cc2)s1`, the 50% inhibitory concentration (IC50) in data set [1], in data set [2], in [3], in data set [4] and in data set [5] was above 100 µg/mL in each case. Further, the inhibition of growth at 20 µg/mL in data set [7], in data set [8], in [9], in data set [10] and in data set [11] was below 30% throughout. For the same compound, the inhibition at 72 h, 20 ug/ml in [12] is below 30%.

In the case of `O=c1[nH]cc(F)c(=O)[nH]1` [FLUOROURACIL], the IC50 in data set [1] turned out to be 10.8 µg/mL (≈ 83 µM); in data set [2], 10.7 µg/mL (≈ 82.4 µM); in data set [4], 10.9 µg/mL (≈ 83.7 µM); in data set [5], 10.5 µg/mL (≈ 80.7 µM); in data set [6] it was 14.5 µg/mL (≈ 112 µM).

For the compound `CNc1nc(C(F)(F)F)c(C(=O)N/N=C/c2ccccc2C(F)(F)F)s1`, the IC50 in [1], in data set [2], in [3], in data set [4] and in data set [5] was above 100 µg/mL throughout. The inhibition of growth at 20 µg/mL in [7], in data set [8], in [9], in data set [10] and in [11] was below 30% in each case. In data set [12], the inhibition at 72 h, 20 ug/ml was below 30%.

Regarding `CNc1nc(C)c(C(=O)N/N=C/c2cccc(C(F)(F)F)c2)s1`, the IC50 in data set [1], in [2], in [3], in [4] and in data set [5] was above 100 µg/mL throughout. In addition, the inhibition of growth at 20 µg/mL in [7], in [8], in [9], in data set [10] and in [11] was below 30% each time. Also, the inhibition at 72 h, 20 ug/ml in [12] was below 30%.

In the case of `CN(C(=O)NC(=O)c1ccc(F)c(F)c1)c1nc(C(F)(F)F)c(C(=O)N/N=C/c2ccc(C(F)(F)F)cc2)s1`, the IC50 in [1] worked out at 5.93 µg/mL (≈ 10.2 µM); in data set [2], 5.1 µg/mL (≈ 8.8 µM); in data set [3], 6.26 µg/mL (≈ 10.8 µM); in data set [4], 3.85 µg/mL (≈ 6.64 µM); in [5], 6.07 µg/mL (≈ 10.5 µM); in [6] it was 13.2 µg/mL (≈ 22.9 µM).

For `CN(C(=O)NC(=O)c1ccc(F)c(F)c1)c1nc(C(F)(F)F)c(C(=O)N/N=C/c2cc(C(F)(F)F)cc(C(F)(F)F)c2)s1`, the IC50 in data set [1] came to 2.61 µg/mL (≈ 4.03 µM); in data set [2], 4.45 µg/mL (≈ 6.87 µM); in data set [3] it was 5.47 µg/mL (≈ 8.45 µM); in data set [4], 3.51 µg/mL (≈ 5.42 µM); in [5], 5.47 µg/mL (≈ 8.45 µM); in data set [6] it was 20.1 µg/mL (≈ 31 µM).

Take `CNc1nc(C(F)(F)F)c(C(=O)N/N=C/c2ccc(C(F)(F)F)cc2)s1`: the IC50 in [1], in data set [2], in data set [3], in data set [4] and in data set [5] was above 100 µg/mL in each case. For the same compound, the inhibition of growth at 20 µg/mL in data set [7], in data set [8], in data set [9], in data set [10] and in data set [11] was below 30% each time. Besides, the inhibition at 72 h, 20 ug/ml in [12] was below 30%.

With `CNc1nc(C(F)(F)F)c(C(=O)N/N=C/c2cccc(C(F)(F)F)c2)s1`, the IC50 in data set [1], in data set [2], in data set [3], in [4] and in data set [5] was above 100 µg/mL throughout. The inhibition of growth at 20 µg/mL in data set [7], in data set [8], in data set [9], in data set [10] and in data set [11] was below 30% each time. For the same compound, the inhibition at 72 h, 20 ug/ml in [12] is below 30%.
